Measurements as given in ChEMBL document CHEMBL4414620, “Structurally Modified Cyclopenta[b]benzofuran Analogues Isolated from Aglaia perviridis” (J Nat Prod, 2019).

Key:
[1] = tested on: PC-3; assay: Antiproliferative activity against human PC3 cells incubated for 72 hrs by SRB assay; assay type: functional, cell-based; conditions: PC-3, 72 h
Summary of the method: (§1)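 Purified isolates were screened for cytotoxicity against HT-29 and PC-3 human cancer cells, with paclitaxel as the positive control for both lines.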

[2] = tested on: HT-29; assay: Antiproliferative activity against human HT-29 cells incubated for 72 hrs by SRB assay; assay type: functional, cell-based; conditions: HT-29, 72 h; summary of the method: as §1

COc1ccc([C@@]23Oc4cc5c(c(OC)c4[C@]2(O)[C@H](O)[C@H](C(N)=O)[C@H]3c2ccccc2)[C@@H]2OC[C@H]([C@H](O)CO)O[C@@H]2O5)cc1
IC50 [1]: > 10 µM | IC50 [2]: > 10 µM

COc1ccc([C@@]23Oc4cc5c(c(OC)c4[C@]2(O)[C@H](O)[C@H](C(N)=O)[C@H]3c2ccccc2)[C@@H]2OC[C@H]([C@@H](O)CO)O[C@@H]2O5)cc1
IC50 [1]: > 10 µM | IC50 [2]: > 10 µM

COc1ccc([C@@]23Oc4cc5c(c(OC)c4[C@]2(O)[C@H](O)[C@H](C(N)=O)[C@H]3c2ccccc2)[C@H]2OC[C@H]([C@@H](O)CO)O[C@H]2O5)cc1
IC50 [1]: > 10 µM | IC50 [2]: > 10 µM

COc1ccc([C@@]23Oc4cc5c(c(OC)c4[C@]2(O)[C@H](O)[C@H](C(N)=O)[C@H]3c2ccccc2)[C@H]2OC[C@H]([C@H](O)CO)O[C@H]2O5)cc1
IC50 [1]: > 10 µM | IC50 [2]: > 10 µM

COc1ccc([C@@]23Oc4cc(O[C@@H]5O[C@@H]([C@@H](O)CO)COC5O)cc(OC)c4[C@]2(O)[C@H](O)[C@H](C(N)=O)[C@H]3c2ccccc2)cc1 (mixture of isomers)
IC50 [1]: 2.3 µM | IC50 [2]: 2.3 µM
